# Data from ChEMBL document CHEMBL3421596, “A facile synthesis and microtubule-destabilizing properties of 4-(1H-benzo[d]imidazol-2-yl)-furazan-3-amines” (Eur J Med Chem, 2015).
# Activity calls are given as the source filed them. No cut-off for these calls is given here.
# Tests used:
# Paracentrotus lividus [1] = assay: Antiproliferative activity in sea urchin embryo assessed as antimitotic activity by measuring cleavage arrest exposed for 8 to 20 mins after fertilization and 45 to 55 mins before first mitotic cycle completion measured 2.5 to […] after fertilization; type: functional
# Paracentrotus lividus [2] = assay: Antiproliferative activity in sea urchin embryo assessed as destabilization of microtubule by measuring embryo spinning after 15 mins to 20 hrs; type: functional
# [3] = Cytotoxicity against human NCI60 cells assessed as cell growth at 10 uM; type: functional; settings: read-out: Activity
# How it was run: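 NCI60 panel screened by the NCI Developmental Therapeutics Program at a single 10 µM concentration; mean cell growth percent reported.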
# Paracentrotus lividus [4] = assay: Antiproliferative activity in sea urchin embryo assessed as antimitotic activity by measuring cleavage alteration exposed for 8 to 20 mins after fertilization and 45 to 55 mins before first mitotic cycle completion measured 2.5 to […] after fertilization; type: functional
# [5] = Cytotoxicity against human NCI60 cells; type: functional
# Paracentrotus lividus [6] = assay: Antiproliferative activity in sea urchin embryo assessed as destabilization of microtubule by tuberculate eggs after 15 mins to 20 hrs; type: functional, organism-based
# Tubulin = Tubulin (Bos taurus, UniProt Q6B856+Q862L2+Q862F3); assay: Inhibition of bovine tubulin polymerization by turbidity assay; type: protein assay
# [7] = Cytotoxicity against human OVCAR8 cells; type: functional
# MDA-MB-435 = assay: Cytotoxicity against human MDA-MB-435 cells; type: functional
# RXF 393 = assay: Cytotoxicity against human RXF393 cells; type: functional
# [8] = Cytotoxicity against human NCI-ADR-RES cells; type: functional
# SF-539 = assay: Cytotoxicity against human SF539 cells; type: functional
# [9] = Cytotoxicity against human OVCAR3 cells; type: functional
Compound,EC (Paracentrotus lividus [1]) [µM],EC (Paracentrotus lividus [2]) [µM],growth at 10 µM [3] [%],EC (Paracentrotus lividus [4]) [µM],also measured
COc1ccc2[nH]c(-c3nonc3N)nc2c1,>4,>5,101,0.5,–
COc1cccc(Cn2c(-c3nonc3NC(C)=O)nc3ccccc32)c1,>4,>4,–,1,GI50 [5]: 3980 nM
Nc1nonc1-c1nc2c(Cl)cccc2[nH]1,>4,>4,99.8,1,–
COc1ccc(NC(=O)Cn2c(-c3nonc3N)nc3ccccc32)cc1Cl,>4,>4,100,>4,–
Nc1nonc1-c1nc2ccccc2n1Cc1ccncc1,–,–,97,–,–
Cc1cccc(C)c1NC(=O)Cn1c(-c2nonc2N)nc2ccccc21,>4,>4,90.2,>4,–
Nc1nonc1-c1nc2cc3ccccc3cc2[nH]1,4,>4,–,0.5,–
Nc1nonc1-c1nc2cc(F)ccc2[nH]1,>4,>5,97.8,2,–
Cc1ccc(Cn2c(-c3nonc3N)nc3ccccc32)cc1,–,–,70.4,–,–
CC(C)(C)c1ccc(Cn2c(-c3nonc3N)nc3ccccc32)cc1,>4,>4,67.4,>4,–
N#CCn1c(-c2nonc2N)nc2ccccc21,>4,>4,102,>4,–
COc1cc2c(c(OC)c1OC)-c1ccc(OC)c(=O)cc1[C@@H](NC(C)=O)CC2 [COLCHICINE],100,50,–,50,Activity (Paracentrotus lividus [6]): Active; GI50 [5]: 132 nM
Nc1nonc1-c1nc2ccccc2n1Cc1cccc(Br)c1,–,–,–,–,IC50 (Tubulin): 2040 nM
Nc1nonc1-c1nc2ccccc2n1Cc1cccc(F)c1,>4,>4,–,0.5,IC50 (Tubulin): 7900 nM
Nc1nonc1-c1nc2ccccc2n1Cc1ccccn1,>4,>4,89.3,2,–
Nc1nonc1-c1nc2ccccc2n1CC(=O)NCc1ccc(F)cc1,>4,>4,102,4,–
Nc1nonc1-c1nc2ccccc2n1Cc1ccc(F)cc1,>4,>4,–,2,GI50 [5]: 8910 nM
Nc1nonc1-c1nc2ccccc2[nH]1,>4,>4,103,2,–
c1ccc2[nH]c(-c3nonc3-n3cccc3)nc2c1,>4,>4,104,>4,–

Compound,EC (Paracentrotus lividus [1]) [µM],EC (Paracentrotus lividus [2]) [µM],growth at 10 µM [3] [%],EC (Paracentrotus lividus [4]) [µM],also measured
Cc1cc(C)cc(NC(=O)Cn2c(-c3nonc3N)nc3ccccc32)c1,>4,>4,109,>4,–
CC(=O)Nc1nonc1-c1nc2ccccc2n1Cc1ccc(Cl)cc1Cl,–,–,76.7,–,–
N#Cc1ccc(Cn2c(-c3nonc3N)nc3ccccc32)cc1,>4,>4,79.8,4,–
Nc1nonc1-c1nc2ccccc2n1CC(=O)Nc1ccc(F)c(Cl)c1,>4,>4,70.5,2,–
Nc1nc(N)nc(Cn2c(-c3nonc3N)nc3ccccc32)n1,>4,>4,102,>4,–
Nc1nonc1-c1nc2ccccc2n1Cc1cc2c(cc1Br)OCO2,>4,>4,86.1,>4,–
COc1ccc(Cn2c(-c3nonc3N)nc3cc(C(F)(F)F)ccc32)cc1,>4,>4,81.1,>4,–
CC(=O)Nc1nonc1-c1nc2ccccc2n1Cc1ccncc1,>4,>5,101,>4,–
Nc1nonc1-c1nc2ccccc2n1Cc1ccc(Cl)cc1,>4,>4,85,>4,–
CC(=O)Nc1nonc1-c1nc2ccccc2n1Cc1ccc(C#N)cc1,>4,>4,94.1,>4,–
Nc1nonc1-c1nc2ccccc2n1Cc1nnn[nH]1,>4,>4,103,>4,–
COc1ccc2[nH]c(-c3nonc3-n3cccc3)nc2c1,>4,>4,104,2,–
COc1ccc(Cn2c(-c3nonc3NC(C)=O)nc3ccccc32)cc1,>4,>4,85,>4,–
CCC(=O)Nc1nonc1-c1nc2ccccc2n1Cc1ccc(F)cc1Cl,>4,>4,64.5,>4,–
Nc1nc(Cn2c(-c3nonc3N)nc3ccccc32)nc(N2CCCCC2)n1,>4,>4,87.7,4,–
Nc1nonc1-c1nc2cc(Cl)ccc2[nH]1,>4,>5,97.1,2,–
CC[C@]1(O)C[C@@H]2CN(CCc3c([nH]c4ccccc34)[C@@](C(=O)OC)(c3cc4c(cc3OC)N(C)[C@H]3[C@@](O)(C(=O)OC)[C@H](OC(C)=O)[C@]5(CC)C=CCN6CC[C@]43[C@@H]65)C2)C1 [VINBLASTINE],0.2,2,–,0.1,"TGI ([7]; OVCAR-8): 320 nM; GI50 ([7]; OVCAR-8, read-out: GI50): 1.6 nM; CC50 ([7]; OVCAR-8, read-out: LC50 (the source's name)): 2000 nM; Activity (Paracentrotus lividus [6]): Active; TGI (MDA-MB-435): 0.25 nM; GI50 (MDA-MB-435; read-out: GI50): 0.25 nM; CC50 (MDA-MB-435; read-out: LC50 (the source's name)): 1 nM; TGI (RXF 393): 50 nM; GI50 (RXF 393; read-out: GI50): 1 nM; GI50 [5]: 1.37 nM; TGI [8]: 790 nM; GI50 ([8]; read-out: GI50): 100 nM; TGI (SF-539): 2.5 nM; GI50 (SF-539; read-out: GI50): 0.6 nM; TGI ([9]; OVCAR-3): 1.6 nM; GI50 ([9]; OVCAR-3, read-out: GI50): 0.3 nM; CC50 ([9]; OVCAR-3, read-out: LC50 (the source's name)): 500 nM"
Nc1nonc1-c1nc2ccccc2n1Cc1cccc(C(F)(F)F)c1,–,–,–,–,IC50 (Tubulin): 13270 nM
N#CCCNc1nonc1-c1nc2ccccc2n1CC(=O)c1ccc(N)cc1 [AVANBULIN],–,–,–,–,GI50 [5]: 6.5 nM

Compound,EC (Paracentrotus lividus [1]) [µM],EC (Paracentrotus lividus [2]) [µM],growth at 10 µM [3] [%],EC (Paracentrotus lividus [4]) [µM],also measured
O=C(Nc1nonc1-c1nc2ccccc2n1Cc1ccncc1)c1ccncc1,>4,>4,97.1,>4,–
Nc1nonc1-c1nc2ccccc2n1CC(=O)Nc1ccc(OC(F)(F)F)cc1,>4,>4,105,4,–
N#Cc1ccc2[nH]c(-c3nonc3N)nc2c1,>4,>4,107,>4,–
CN(C)c1nc(N)nc(Cn2c(-c3nonc3N)nc3ccccc32)n1,>4,>4,80.8,2,–
Cn1c(-c2nonc2NC(=O)c2ccc(F)cc2)nc2ccccc21,–,–,99.5,–,–
Nc1nonc1-c1nc2ccccc2n1CC(=O)Nc1ccc2c(c1)COC2=O,4,>4,80.8,2,–
CC(=O)Nc1nonc1-c1nc2ccccc2n1Cc1ccc(C(C)(C)C)cc1,–,–,73.5,–,–
Nc1nonc1-c1nc2ccccc2n1CC(=O)Nc1ccccc1Cl,–,–,–,–,IC50 (Tubulin): 7360 nM
Cc1ccc(NC(=O)Cn2c(-c3nonc3NC(=O)c3ccc(F)cc3)nc3ccccc32)cc1F,–,–,71.8,–,–
C=CCn1c(-c2nonc2NC(C)=O)nc2ccccc21,>4,>4,96.5,>4,–
Nc1nonc1-c1nc2ccccc2n1Cc1cc2c(cc1Cl)OCO2,>4,>4,88.3,>4,–
C#CCn1c(-c2nonc2N)nc2ccccc21,>4,>4,99.6,>4,–
Nc1nonc1-c1nc2ccccc2n1Cc1cccc2ccccc12,–,–,–,–,IC50 (Tubulin): 7030 nM
Nc1nonc1-c1nc2ccccc2n1CCO,–,–,102,–,–
CCOc1ccc(Cn2c(-c3nonc3N)nc3ccccc32)cc1OCC,>4,>4,81,>4,–
CC(=O)Nc1nonc1-c1nc2ccccc2n1Cc1ccccn1,>4,>4,104,>4,–
Nc1nonc1-c1nc2ccccc2n1Cc1c(F)cccc1Cl,>4,>4,91.9,>4,–
CC(=O)Nc1nonc1-c1nc2ccccc2n1Cc1cccc(C(F)(F)F)c1,>4,>4,82.2,>4,–
